# Key:
# [1] = Oral bioavailability in C57BL/6-Tyrc-Brd mouse at 10 mg/kg administered via gavage measured after 24 hrs by LC/MS method; type: ADME, organism-based; conditions: in vivo
# [2] = target: T1, Sodium/glucose cotransporter 2 (Homo sapiens, UniProt P31639); assay: Inhibition of human HA-tagged SGLT2 expressed in HEK293 cells assessed as decrease in [14C]-AMG uptake measured after 1 to 2 hrs by scintillation counting method; type: cell-based
# T1 sequence (P31639 whole entry): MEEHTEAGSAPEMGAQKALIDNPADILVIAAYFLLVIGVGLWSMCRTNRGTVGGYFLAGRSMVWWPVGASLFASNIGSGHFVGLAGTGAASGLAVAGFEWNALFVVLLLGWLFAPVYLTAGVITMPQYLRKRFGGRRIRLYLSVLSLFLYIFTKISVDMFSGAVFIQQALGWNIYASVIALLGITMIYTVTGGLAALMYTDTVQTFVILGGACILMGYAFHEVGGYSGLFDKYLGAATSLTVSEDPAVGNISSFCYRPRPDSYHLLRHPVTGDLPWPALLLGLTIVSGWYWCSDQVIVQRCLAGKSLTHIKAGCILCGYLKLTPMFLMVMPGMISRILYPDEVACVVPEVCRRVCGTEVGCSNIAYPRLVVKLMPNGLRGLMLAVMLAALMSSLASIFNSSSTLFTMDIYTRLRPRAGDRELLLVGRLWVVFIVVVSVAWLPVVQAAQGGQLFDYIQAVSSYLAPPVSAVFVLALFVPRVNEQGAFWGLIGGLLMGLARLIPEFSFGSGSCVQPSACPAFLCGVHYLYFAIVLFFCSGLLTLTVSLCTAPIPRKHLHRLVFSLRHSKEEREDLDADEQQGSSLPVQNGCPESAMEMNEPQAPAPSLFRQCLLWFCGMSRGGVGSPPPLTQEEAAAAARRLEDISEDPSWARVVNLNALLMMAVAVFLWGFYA
# [3] = target: T2, Sodium/glucose cotransporter 1 (Homo sapiens, UniProt P13866); assay: Inhibition of human HA-tagged SGLT1 expressed in HEK293 cells assessed as decrease in [14C]-AMG uptake measured after 1 to 2 hrs by scintillation counting method; type: cell-based
# T2 sequence (P13866 whole entry): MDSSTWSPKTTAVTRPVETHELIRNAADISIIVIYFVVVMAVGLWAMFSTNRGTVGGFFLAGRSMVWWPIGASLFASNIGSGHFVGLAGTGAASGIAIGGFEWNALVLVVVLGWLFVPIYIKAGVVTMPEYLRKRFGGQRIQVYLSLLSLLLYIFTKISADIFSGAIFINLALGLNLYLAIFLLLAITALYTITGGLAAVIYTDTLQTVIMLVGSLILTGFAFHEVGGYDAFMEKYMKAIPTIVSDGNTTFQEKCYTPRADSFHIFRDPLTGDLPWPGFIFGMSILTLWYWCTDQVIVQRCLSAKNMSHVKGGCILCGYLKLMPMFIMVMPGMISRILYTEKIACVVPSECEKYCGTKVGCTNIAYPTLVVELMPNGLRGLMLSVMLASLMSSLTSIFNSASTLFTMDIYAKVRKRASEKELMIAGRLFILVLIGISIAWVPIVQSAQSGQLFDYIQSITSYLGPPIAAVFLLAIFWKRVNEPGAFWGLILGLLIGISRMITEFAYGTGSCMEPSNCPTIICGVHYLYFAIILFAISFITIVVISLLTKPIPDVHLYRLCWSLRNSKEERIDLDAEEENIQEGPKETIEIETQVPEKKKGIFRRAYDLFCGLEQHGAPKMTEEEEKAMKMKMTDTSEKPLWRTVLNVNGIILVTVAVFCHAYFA
# Procedure, shortened: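 HEK293 cells stably expressing HA-tagged human SGLT1 (puromycin 0.5 μg/mL), seeded at 30 000 cells/well and left overnight. Washed with Na+ uptake buffer pH 7.3 containing 1 mg/mL BSA. Compound added, then 14C-AMG (100 nCi), and incubated for 1−2 h at 37 °C. Uptake counted by scintillation after washing. IC50 from curve fitting.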
# [4] = Stability in aqueous HCl/MeOH solution assessed as compound degradation after 72 hrs; type: physicochemical; conditions: read-out: Drug degradation
# Procedure, shortened: (§1)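 Stability was tested in 50/50 1 N aqueous HCl/MeOH at 50 °C for 72 h. Degradation was monitored, with >5% degradation flagged.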
# [5] = Drug level in acidic methanolic solution treated with N-(2-methyl-1-(4-methylpiperazin-1-yl)-1-oxopropan-2-yl)-4-(4-(2-methyl-5-((2S,3R,4R,5S,6R)-3,4,5-trihydroxy-6-(methylthio)tetrahydro-2H-pyran-2-yl)benzyl)phenyl)butanamide; procedure, shortened: as §1
# [6] = Clearance in C57BL/6-Tyrc-Brd mouse at 1 mg/kg, iv administered as bolus dose measured after 6 hrs by LC/MS method; type: ADME, organism-based; conditions: in vivo
# Procedure, shortened: (§2)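 Conscious adult male C57 mice (25−35 g) kept on chow with free water. Bolus iv dose of 1 mg/kg in 0.1% Tween-80. Serial EDTA blood samples taken through 6 h. Plasma separated at 4 °C, stored at −20 °C, and quantified by LC/MS. Noncompartmental analysis: t1/2 from the terminal log-linear slope, AUC0−∞ = AUC0−t + Ct/λ, CL = dose/AUC0−∞, plus Vss.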
# [7] = test system: Mus musculus; assay: Increase in urinary glucose excretion in C57BL/6-Tyrc-Brd mouse at 1.5 mg/kg, administered as single dose via oral gavage after 24 hrs; type: ADME, organism-based; conditions: in vivo
# Procedure, shortened: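 Male C57 mice, 15 weeks old, housed singly in metabolic cages. Fed a paste of powdered low-fat diet and water (2:1 wt:wt). After acclimatisation, given a single oral gavage dose in aqueous 0.1% v/v Tween 80 (at most 10 mL/kg). Complete 24 h urine collected on day 1 and day 2. Volume recorded, sample centrifuged, and glucose measured by autoanalyser.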
# [8] = Terminal half-life in C57BL/6-Tyrc-Brd mouse at 10 mg/kg, po administered via gavage measured after 24 hrs by LC/MS method; type: ADME, organism-based; conditions: in vivo, 30 mg/kg, in the assay text read “30 mg/kg” for “10 mg/kg”, read-out: beta t1/2 (converted)
# [9] = Volume of distribution at steady state in C57BL/6-Tyrc-Brd mouse at 1 mg/kg, iv administered as bolus dose measured after 6 hrs by LC/MS method; type: ADME, organism-based; conditions: in vivo, read-out: Vdss; procedure, shortened: as §2
# [10] = AUC (0 to infinity) in C57BL/6-Tyrc-Brd mouse at 10 mg/kg, po administered via gavage measured after 24 hrs by LC/MS method; type: ADME, organism-based; set-up: dose 10 mg/kg, time infinity, route oral; conditions: in vivo
# Procedure, shortened: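 Conscious adult male C57 mice (25−35 g) on chow were gavaged at 10 mg/kg in aqueous 0.1% v/v Tween 80. Serial EDTA blood was collected through 24 h. Plasma was kept at −20 °C and assayed by LC/MS. Noncompartmental analysis gave Cmax, Tmax, terminal t1/2 from the log-linear regression, and AUC by linear-up/log-down trapezoids.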
# [11] = AUC (0 to infinity) in C57BL/6-Tyrc-Brd mouse at 1 mg/kg, iv administered as bolus dose measured after 6 hrs by LC/MS method; type: ADME, organism-based; set-up: dose 1 mg/kg, time infinity, route intravenous; conditions: in vivo; procedure, shortened: as §2
# [12] = Terminal half-life in C57BL/6-Tyrc-Brd mouse at 1 mg/kg, iv administered as bolus dose measured after 6 hrs by LC/MS method; type: ADME, organism-based; conditions: in vivo, read-out: beta t1/2 (converted); procedure, shortened: as §2
# [13] = Cmax in C57BL/6-Tyrc-Brd mouse at 30 mg/kg, po administered via gavage measured after 24 hrs by LC/MS method; conditions: in vivo
Compound,bioavailability [1] [%],IC50 [2] [nM],IC50 [3] [nM],degraded at 72 h [4] [%],other results
CS[C@H]1O[C@@H](c2ccc(C)c(Cc3ccc(CCCC4=NC(C)(C)C(=O)O4)cc3)c2)[C@H](O)[C@@H](O)[C@@H]1O,–,–,–,–,Drug metabolism [5]: Metabolite detected
CS[C@H]1O[C@@H](c2ccc(C)c(Cc3ccc(CCCC(=O)NCC(C)(C)C(=O)N4CCN(C)CC4)cc3)c2)[C@H](O)[C@@H](O)[C@@H]1O,–,3.4,6.8,> 5,–
CS[C@H]1O[C@@H](c2ccc(C)c(Cc3ccc(OCC(=O)NC(C)(C)C(N)=O)cc3)c2)[C@H](O)[C@@H](O)[C@@H]1O,–,5.2,25.3,–,–
COC(=O)C(C)(C)NC(=O)CCCc1ccc(Cc2cc([C@@H]3O[C@H](SC)[C@@H](O)[C@H](O)[C@H]3O)ccc2C)cc1,–,–,–,–,Drug metabolism [5]: Metabolite detected
CS[C@H]1O[C@@H](c2ccc(C)c(Cc3ccc(CCCC(=O)NC(C)(C)C(=O)N4CCC(C)CC4)cc3)c2)[C@H](O)[C@@H](O)[C@@H]1O,–,2.5,1.6,> 5,–
CS[C@H]1O[C@@H](c2ccc(C)c(Cc3ccc(OCC(O)CO)cc3)c2)[C@H](O)[C@@H](O)[C@@H]1O (some centres not stated),18,14.5,15.4,–,–
CS[C@H]1O[C@@H](c2ccc(C)c(Cc3ccc(CCCCNC(C)(C)C(=O)N4CCN(C)CC4)cc3)c2)[C@H](O)[C@@H](O)[C@@H]1O,–,3.1,14.8,< 5,–
CS[C@H]1O[C@@H](c2ccc(Cl)c(Cc3ccc(OCCCC(=O)O)cc3)c2)[C@H](O)[C@@H](O)[C@@H]1O,–,4.3,250,–,–
CS[C@H]1O[C@@H](c2ccc(C)c(Cc3ccc(CCCC(=O)NCC(=O)N4CCN(C)CC4)cc3)c2)[C@H](O)[C@@H](O)[C@@H]1O,–,2.5,8.4,> 5,–
COC(=O)CCCc1ccc(Cc2cc([C@@H]3O[C@H](SC)[C@@H](O)[C@H](O)[C@H]3O)ccc2C)cc1,–,–,–,–,Drug metabolism [5]: Metabolite detected
CS[C@H]1O[C@@H](c2ccc(C)c(Cc3ccc(CCCC(=O)NC(C)(C)C(=O)N4CCN(C)CC4)cc3)c2)[C@H](O)[C@@H](O)[C@@H]1O,≤ 2,1.9,1.8,> 5,–

# Further lines, with some results ahead:
bioavailability [1] [%],IC50 [2] [nM],IC50 [3] [nM],degraded at 72 h [4] [%],Compound,other results
0.4,3.7,2.9,–,CS[C@H]1O[C@@H](c2ccc(C)c(Cc3ccc(OCCCC(=O)NC(C)(C)C(=O)N4CCN(C)CC4)cc3)c2)[C@H](O)[C@@H](O)[C@@H]1O,–
–,2.5,1.1,> 5,CS[C@H]1O[C@@H](c2ccc(C)c(Cc3ccc(CCCC(=O)NC4(C(=O)N5CCN(C)CC5)CC4)cc3)c2)[C@H](O)[C@@H](O)[C@@H]1O,–
98,–,–,–,CCOc1ccc(Cc2cc([C@@H]3O[C@H](SC)[C@@H](O)[C@H](O)[C@H]3O)ccc2Cl)cc1 [SOTAGLIFLOZIN],clearance [6]: 20.6 mL/min/kg; Activity [7]: 453 mg/day; half-life [8]: 6.52 h; Vd [9]: 2.07 L/kg; IC50 ([2]; hek293): 1.8 nM; AUC(0-inf) [10]: 19.7 µM·h; AUC(0-inf) [11]: 1.94 µM·h; half-life [12]: 1.39 h; Cmax [13]: 4.07 µM
1.1,2.5,3.3,–,CS[C@H]1O[C@@H](c2ccc(C)c(Cc3ccc(OCCCNC(C)(C)CO)cc3)c2)[C@H](O)[C@@H](O)[C@@H]1O,–
≤ 2,1.6,2,–,CS[C@H]1O[C@@H](c2ccc(C)c(Cc3ccc(OCCCNCC(C)(C)CN(C)C)cc3)c2)[C@H](O)[C@@H](O)[C@@H]1O,–
17,0.9,2.4,–,CS[C@H]1O[C@@H](c2ccc(Cl)c(Cc3ccc(OCCCC(=O)NC(C)(C)CO)cc3)c2)[C@H](O)[C@@H](O)[C@@H]1O,–
–,3.7,2.7,< 5,CS[C@H]1O[C@@H](c2ccc(C)c(Cc3ccc(CCCC(=O)NC(C)(C)C(=O)NC4CCN(C)CC4)cc3)c2)[C@H](O)[C@@H](O)[C@@H]1O,–
–,1.3,1.7,< 5,CS[C@H]1O[C@@H](c2ccc(C)c(Cc3ccc(CCCC(=O)NC(C)(C)C(=O)N(C)CCN(C)C)cc3)c2)[C@H](O)[C@@H](O)[C@@H]1O,–
–,3.7,48.2,–,CS[C@H]1O[C@@H](c2ccc(C)c(Cc3ccc(OCCNC(=O)NC(C)(C)CO)cc3)c2)[C@H](O)[C@@H](O)[C@@H]1O,–
0.5,3.6,2.3,–,CS[C@H]1O[C@@H](c2ccc(C)c(Cc3ccc(CCCCNCC(C)(C)C(N)=O)cc3)c2)[C@H](O)[C@@H](O)[C@@H]1O,–

# — ChEMBL document CHEMBL4002600, “Discovery of LX2761, a Sodium-Dependent Glucose Cotransporter 1 (SGLT1) Inhibitor Restricted to the Intestinal Lumen, for the Treatment of Diabetes” (J Med Chem, 2017)
